Measurements collected from several papers.
Each line is one published result; the experiments were not run side by side.

`CCOC(=O)CNC(=O)CO/N=c1\cc2n(-c3ccc(Cl)cc3)c3ccccc3nc-2cc1Nc1ccc(Cl)cc1` gave an MIC of 1.88 µM (Mycobacterium avium; microbial growth; ATCC700898).
For `CC(=O)OCCCOc1ccc(C(=O)C(Cl)Cl)cc1[N+](=O)[O-]`, the inhibition was 78.2% (NCI-H1975; cell growth or viability, MTT; 2.5 µM).
For `C[C@H](NC(=O)CO/N=c1\cc2n(-c3ccc(Cl)cc3)c3ccccc3nc-2cc1Nc1ccc(Cl)cc1)C(=O)OC(C)(C)C`, the MIC was greater than 30 µM (Mycobacterium avium; microbial growth; clinical isolate).
For `O=C(c1ccc(Oc2ccc3oc(=O)ccc3c2)c([N+](=O)[O-])c1)C(Cl)Cl`, the inhibition was 61.6% (NCI-H1975; cell growth or viability, MTT; 2.5 µM).
For `CCCCCc1nc(N)nc(N)c1OCCCOc1ccccc1CCC(=O)O`, the MIC was 0.6 µg/mL (Mycobacterium avium; microbial growth, resazurin).
`O=C(c1ccc(Oc2ccc3c(c2)OCO3)c([N+](=O)[O-])c1)C(Cl)Cl` has an inhibition of 97.3% (NCI-H1975; cell growth or viability, MTT; 2.5 µM).
For `Nc1nc(N)c(OCCCOc2ccccc2CCC(=O)O)c(C2CCNCC2)n1`, the MIC was 6.2 µg/mL (Mycobacterium avium; microbial growth, resazurin).
`O=C(c1ccc(Oc2ccc(Br)cc2)c([N+](=O)[O-])c1)C(Cl)Cl` has an inhibition of 60.3% (NCI-H1975; cell growth or viability, MTT; 2.5 µM).
With `CO/N=c1\cc2n(-c3ccc(Cl)cc3)c3ccccc3nc-2cc1Nc1ccc(Cl)cc1` the MIC was 0.47 µM (Mycobacterium avium; microbial growth; ATCC700898).
For `Nc1nc(N)c(OCCCOc2ccccc2CCC(=O)O)c(-c2ccncc2)n1`, the MIC was 0.6 µg/mL (Mycobacterium avium; microbial growth, resazurin).
With `CC(=O)Nc1ccc(Oc2ccc(C(=O)C(Cl)Cl)cc2[N+](=O)[O-])cc1Cl` the inhibition was 96.5% (NCI-H1975; cell growth or viability, MTT; 2.5 µM).
`C=CC(=O)NC1CCN(c2ncc3ncnc(Nc4ccc(Oc5ccc6c(c5)ncn6C)c(C)c4)c3n2)CC1` has an EC50 of 706 nM (NCI-H520; cell growth or viability).
`O=C(O)CO/N=c1\cc2n(-c3ccc(Cl)cc3)c3ccccc3nc-2cc1Nc1ccc(Cl)cc1` gave an MIC of 0.94 µM (Mycobacterium avium; microbial growth; ATCC700898).
With `CN(Cc1ccc(C(C)(C)C)cc1)Cc1cccc2ccccc12` the inhibition zone was no less than 55 mm (Trichophyton rubrum; microbial growth, disc diffusion; ATCC28188; 0.064 µg/mL, 6 days).
For `O/N=c1\cc2n(-c3ccc(Cl)cc3)c3ccccc3nc-2cc1Nc1ccc(Cl)cc1`, the MIC was greater than 30 µM (Mycobacterium avium; microbial growth; clinical isolate).
For `COc1cccc(-c2nc(N)nc(N)c2OCCCOc2ccccc2CCC(=O)O)c1`, the MIC was 5.6 µg/mL (Mycobacterium avium; microbial growth, resazurin).
`CN(Cc1ccc(C2(C(F)(F)F)CC2)cc1)Cc1cccc2ccccc12` gave an inhibition zone of no less than 55 mm (Trichophyton rubrum; microbial growth, disc diffusion; ATCC28188; 0.256 µg/mL, 6 days).
`O=C(CO/N=c1\cc2n(-c3ccc(Cl)cc3)c3ccccc3nc-2cc1Nc1ccc(Cl)cc1)NCc1ccc(C(F)(F)F)cc1` gave an MIC of greater than 30 µM (Mycobacterium avium; microbial growth; ATCC700898).
`COc1cccc2c1C(=O)c1c(O)c3c(c(O)c1C2=O)C[C@@](O)(C(=O)CO)C[C@@H]3O[C@H]1C[C@H](N)[C@H](O)[C@H](C)O1` has an inhibition of 97.7% (NCI-H1975; cell growth or viability, MTT; 2.5 µM).
